Compounds with a hit are over-represented: about 4.8% of the library has one in this group of screens.
CSC inhib: cancer stem cell viability inhibitors, primary screen, luminescence. AID 2717, 2010. cancer stem cell-like cells viability. 300,000 tested, 1.1% active. inhibition, % at 7.5 µM; in the data active means inhibition above about 75%; inconclusive means no clear call, values can overlap the other calls; tested in HMLE shEcad cells
SKKanGAS inh: S. pyogenes SKKanGAS growth inhibitors in kanamycin, primary screen, streptokinase expression inhibitor project, SKKanGAS strain, BacTiter-Glo luminescence. 6 h. inhibition, % at 7.5 µM. 300,000 tested, 1.3% active. AID 1662, 2009;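 active means mean replicate score, as percent of positive control median, at least 50; inconclusive means mean below 50 but one replicate at or above 50; inactive means mean and every replicate below 50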;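 further: strain carries kanamycin resistance gene driven by streptokinase promoter and grows in 40 µg/ml kanamycin; loss of luminescence reflects streptokinase promoter inhibition or plain growth inhibition; 0% = median of DMSO wells and 100% = positive control at its reference dose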
Mdm2-MdmX inh: inhibitors of human Mdm2-MdmX association, primary screen, cell-based, luminescence, split luciferase, SaOS-2, uHTS; Protein Mdm4 (Homo sapiens) + E3 ubiquitin-protein ligase Mdm2 (Homo sapiens), …; SaOS-2 split-luciferase Mdm2/MdmX complementation; inhibition, % at 8 µM; 330,000 tested, 3% active; AID 485346, 2010;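 active means inhibition of at least 50% at 8 µM in the primary screen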
Target sequence (O15151 whole entry, looked up): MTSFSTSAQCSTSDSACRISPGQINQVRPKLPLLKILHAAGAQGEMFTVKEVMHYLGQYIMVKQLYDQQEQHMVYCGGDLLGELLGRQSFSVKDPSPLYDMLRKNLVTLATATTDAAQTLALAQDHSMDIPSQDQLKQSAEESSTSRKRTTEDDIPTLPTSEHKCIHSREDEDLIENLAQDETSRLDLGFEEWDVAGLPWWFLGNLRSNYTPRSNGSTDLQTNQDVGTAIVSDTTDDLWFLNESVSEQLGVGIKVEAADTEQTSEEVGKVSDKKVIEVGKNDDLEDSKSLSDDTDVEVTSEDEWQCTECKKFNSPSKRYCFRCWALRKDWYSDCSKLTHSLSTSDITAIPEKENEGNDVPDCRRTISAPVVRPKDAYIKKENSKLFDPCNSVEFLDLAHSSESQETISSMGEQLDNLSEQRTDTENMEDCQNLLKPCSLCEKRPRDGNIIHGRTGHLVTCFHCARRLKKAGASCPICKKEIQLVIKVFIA
Target sequence (Q00987 whole entry, looked up): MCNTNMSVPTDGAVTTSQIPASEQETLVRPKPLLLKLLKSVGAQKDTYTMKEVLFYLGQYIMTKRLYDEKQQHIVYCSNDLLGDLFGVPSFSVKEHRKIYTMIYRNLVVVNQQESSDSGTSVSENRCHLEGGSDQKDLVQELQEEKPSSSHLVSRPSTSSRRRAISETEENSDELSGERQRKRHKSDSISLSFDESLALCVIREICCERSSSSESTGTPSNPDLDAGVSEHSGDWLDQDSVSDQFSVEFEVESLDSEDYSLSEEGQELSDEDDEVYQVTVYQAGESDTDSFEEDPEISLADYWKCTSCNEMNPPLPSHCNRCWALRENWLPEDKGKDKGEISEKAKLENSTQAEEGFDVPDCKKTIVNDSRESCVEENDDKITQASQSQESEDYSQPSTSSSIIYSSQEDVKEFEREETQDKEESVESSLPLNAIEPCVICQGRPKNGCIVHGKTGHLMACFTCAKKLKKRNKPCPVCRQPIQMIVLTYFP
UPR CHOP act: activators of apoptotic CHOP UPR arm, primary screen, cell-based, CHO-CHOP luciferase reporter, luminescence, uHTS. UPR activation; percent of tunicamycin response over DMSO baseline. activation, % at 10 µM. 330,000 tested, 0.34% active;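 active means at 10 µM dose, activation of 40% or more, normalized to positive control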;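 further: 100% = tunicamycin at 10 µg/mL and 0% = DMSO alone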
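System: CHO CHOP reporter cells. Amount: 500 cells per well. Buffer or medium: F12 medium, 10% FBS. Compound dosing: one dose, 10 µM in 0.5% DMSO. Incubation: 6 h compound exposure at 37 °C after overnight seeding. Technique: Steady-Glo luciferase luminescence. Benchmarks: tunicamycin and DMSO controls.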
Beta cell apopt: inhibitors of cytokine-induced beta cell apoptosis, primary screen, luminescence | INS-1E cytokine-induced death, ATP luminescence, 48 h; percent of positive-control rescue, neutral wells zero | protection from apoptosis, % (concentration not given with the values) | 300,000 tested, 0.8% active;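 active means Every replicate reaches about 75%, or at least half do and their mean reaches it too, limit read from the data; inconclusive means At least half of replicates reach the limit but their mean does not; inactive means Under half of replicates reach the limit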;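 further: 0% = cytokine-treated negative control wells and 100% = positive control rescue; higher means more ATP so stronger rescue from cytokine killing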
UPR XBP1 act: activators of adaptive XBP1 UPR arm, primary screen, cell-based, CHO-XBP1 luciferase reporter, luminescence, uHTS; IRE1-XBP1 UPR activation; percent of tunicamycin response, DMSO as zero; 330,000 tested, 0.33% active; activation, % at 20 µM; AID 463104, 2010;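 active means versus positive control, 20 µM dose yields 30% or more activation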;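 further: 100% = tunicamycin at 10 µg/mL and 0% = DMSO only wells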
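Test system: CHO-XBP1 luciferase reporter cells | Buffer or medium: Serum-containing F12 medium, 10% FBS | Schedule: 6 h compound exposure at 37 °C, 5% CO2 | Detection: Steady-Glo luciferase glow luminescence, 10 min after reagent addition | Read-out basis: Activation, % of tunicamycin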
Numbers without * were called inactive; u = inconclusive; x = not tested or not shown.

SMILES	CSC inhib	SKKanGAS inh	Mdm2-MdmX inh	UPR CHOP act	Beta cell apopt	UPR XBP1 act
O=C(N/N=C/c1cc(Cl)cc([N+](=O)[O-])c1O)c1ccccc1NS(=O)(=O)c1cccs1	12	u	19	-1	1	-3
O=c1/c(=C\c2cccc(O)c2)sc2nc(-c3ccccc3)c(-c3ccccc3)n12	91*	70*	5	2	10	0
COc1ccc2cc(CN(Cc3ccco3)Cc3nnnn3C3CCCCC3)c(=O)[nH]c2c1	-3	6	20	1	-18	-3
COc1cc(-c2nc3ccc(C)cn3c2NCc2ccccc2)ccc1SC1CCCCC1	29	32	49	5	110*	4
Cc1cc(C(C)(C)C)cc(C)c1COC(=O)c1cccnc1	-1	64*	3	2	-3	-3
CC1=NOC(=O)/C1=C\c1ccc(-c2ccc(Br)cc2)o1	x	20	x	x	x	x
O=C(O)c1ccc(N/N=C/c2ccc(-c3ccc(Cl)cc3Cl)o2)cc1	44	84*	15	8	-4	14
CCOC(=O)C1CCN(C(=O)CN2C(=O)COc3ccc(C(C)(C)C)cc32)CC1	-4	1	3	2	6	-5
COc1ccc(CN(CCC(C)C)S(=O)(=O)c2ccccc2Br)cc1	x	x	-25	1	x	1
O=S(=O)(Nc1nc2ccccc2s1)c1ccc(Cl)s1	52	1	26	1	81*	-1
CNc1c(NS(=O)(=O)c2ccc(OC)c(Cl)c2)c(=O)oc2ccccc12	-7	11	7	2	-7	-2
Cc1c(Cc2ccccc2)sc(/N=C/c2ccc3ccccc3c2)c1C(N)=O	49	x	x	x	4	x
CC(C)(C)c1ccc(C(=O)CC(Sc2ccc(Cl)cc2)C(=O)O)cc1 (stereo not given)	79*	1	7	4	-24	-1
Cc1ccc(S(=O)(=O)N2C(=O)CCC2C(=O)O/N=C(\N)c2ccc([N+](=O)[O-])cc2)cc1 (stereo not given)	-6	2	20	-2	-4	-6
COc1ccc(Nc2nc(Nc3ccc(OC)cc3)nc(-n3[nH]c(=O)c(C)c3C)n2)cc1	9	87*	28	7	7	16
CC(C)(C)c1ccc(-n2ncc3c2CCCC3NC(=O)C2(C(N)=O)CC2)cc1 (stereo not given)	20	-2	15	3	78*	-5
Cc1ccnc(SCC(=O)Nc2sc3c(c2C#N)CCCC3)n1	15	3	-1	3	106*	2
Cc1ccc(-c2nc3cc(NS(=O)(=O)c4ccc(C)cc4)ccc3o2)cc1	19	85*	2	0	-3	1
CC1(C)CC(=O)C(C2C3=C(CC(C)(C)CC3=O)Oc3c(Br)cc(Br)cc32)=C(O)C1 (stereo not given)	-3	56*	33	0	-5	-1
COc1ccc(N2CCN(S(=O)(=O)c3ccc(OC)c(C(=O)N4CCOCC4)c3)CC2)cc1	-2	-1	-16	2	0	-1
C=C1SC(Nc2c(C)cc(C)cc2C)=NC12CCCCC2	60	28	42	15	31	4
O=C(COC(=O)CNC(=O)c1ccccc1)NC(=O)NC1CCCCC1	x	x	-31	-1	-3	-1
CCC(C)c1ccccc1NS(=O)(=O)c1cnn(CC)c1 (stereo not given)	-12	53*	17	-1	x	-1
COc1cc(/C=N/O)ccc1OCc1ccc(Cl)cc1	6	-9	-186	2	1	-2
N#Cc1c(Nc2cccc(F)c2)sc2c(O)cc(=O)[nH]c12	1	113*	24	-1	-6	-4
SMILES	CSC inhib	SKKanGAS inh	Mdm2-MdmX inh	UPR CHOP act	Beta cell apopt	UPR XBP1 act
O=C(Nc1cccc(S(=O)(=O)Nc2ccc(Cl)cc2)c1)c1ccc(Cl)nc1	19	15	35	2	79*	0
Cc1ccc(NC(=O)CN(C)C(=O)C2CC(=O)N(Cc3ccccc3)C2)cc1 (stereo not given)	x	-3	2	0	-5	-3
O=C(CCC(=O)Nc1ccc(Br)cc1)N/N=C/c1cc([N+](=O)[O-])ccc1O	12	56*	50	-1	3	-5
CCN(CC)CCOC(=O)c1ccc(NC(=O)c2ccc(Cl)c(S(=O)(=O)N3CCCCCC3)c2)cc1	77*	5	32	0	4	-2
Cc1cccc(NC(=O)CN(CC2CCCO2)C(=O)c2oc3ccccc3c2C)c1C (stereo not given)	-16	x	16	-2	0	-3
Cc1cccc2sc(N(CCN(C)C)C(=O)C3CCN(S(=O)(=O)c4cccs4)CC3)nc12	x	41	21	5	-9	1
Cc1c(C2(O)CCCCC2)[nH]c2cc(C(F)(F)F)ccc12	u	x	-2	0	15	3
Cc1nnc(-c2ccc(Oc3ccc(Br)cc3)c([N+](=O)[O-])c2)o1	139*	-1	3	0	0	-2
Cc1ccc(-c2nn(-c3ccccc3)cc2/C=N/O)cc1	25	58*	-32	3	-9	-1
Nc1cc(Cl)ccc1Oc1ccc2ccccc2c1	83*	-1	-6	1	9	1
CSCC[C@H](NC(=O)OC(C)(C)C)C(=O)NCC1CCC(C(=O)N[C@@H](Cc2ccccc2)C(=O)O)CC1 (stereo not given in full)	3	0	8	1	0	0
CCC(C(=O)OCC(=O)Nc1cc(Cl)cc(Cl)c1)c1ccccc1 (stereo not given)	9	53*	-22	-2	8	-3
CC(C)(C)NC(=O)C(c1ccc(-c2ccccc2)cc1)N(C[C@H]1CC[C@@H]([C@@H]2CC[C@H](CO)O2)O1)C(=O)c1ccc2ccccc2c1 (stereo not given in full)	x	x	22	4	x	6
CC(=O)c1ccc(N2CCC(c3cc(-c4ccc(Cl)cc4)n[nH]3)CC2)c([N+](=O)[O-])c1	101*	88*	26	8	40	6
COc1cc(OC)cc(-c2sc3ccc(OC)cc3c2-c2ccc(O)cc2)c1	136*	x	20	-1	2	6
Cc1cccc(CNc2ncnc3ccc(-c4cccnc4)cc23)c1	x	x	10	0	-9	2
CCc1ccc(/C=N/NC(=O)c2cc(-c3ccccc3OC)nc3ccccc23)s1	x	31	24	1	4	-1
COc1cc(N/N=C/c2ccccc2O)ncn1	23	12	43	1	88*	2
CCCCn1c(NC(=O)C2CCCCC2)nc2ccccc21	14	97*	40	-3	30	-2

Bioassay records: PubChem, several laboratories
